Reference: ChEMBL document CHEMBL1149629 (Bioorg Med Chem, 2007)
Activity calls are given as the source filed them. No cut-off for these calls is given here.

Legend:
[1] = target: T1, DNA topoisomerase 1 (Homo sapiens) (UniProt P11387); assay: Inhibition of topoisomerase 1 upto 50 uM
T1 sequence (whole entry): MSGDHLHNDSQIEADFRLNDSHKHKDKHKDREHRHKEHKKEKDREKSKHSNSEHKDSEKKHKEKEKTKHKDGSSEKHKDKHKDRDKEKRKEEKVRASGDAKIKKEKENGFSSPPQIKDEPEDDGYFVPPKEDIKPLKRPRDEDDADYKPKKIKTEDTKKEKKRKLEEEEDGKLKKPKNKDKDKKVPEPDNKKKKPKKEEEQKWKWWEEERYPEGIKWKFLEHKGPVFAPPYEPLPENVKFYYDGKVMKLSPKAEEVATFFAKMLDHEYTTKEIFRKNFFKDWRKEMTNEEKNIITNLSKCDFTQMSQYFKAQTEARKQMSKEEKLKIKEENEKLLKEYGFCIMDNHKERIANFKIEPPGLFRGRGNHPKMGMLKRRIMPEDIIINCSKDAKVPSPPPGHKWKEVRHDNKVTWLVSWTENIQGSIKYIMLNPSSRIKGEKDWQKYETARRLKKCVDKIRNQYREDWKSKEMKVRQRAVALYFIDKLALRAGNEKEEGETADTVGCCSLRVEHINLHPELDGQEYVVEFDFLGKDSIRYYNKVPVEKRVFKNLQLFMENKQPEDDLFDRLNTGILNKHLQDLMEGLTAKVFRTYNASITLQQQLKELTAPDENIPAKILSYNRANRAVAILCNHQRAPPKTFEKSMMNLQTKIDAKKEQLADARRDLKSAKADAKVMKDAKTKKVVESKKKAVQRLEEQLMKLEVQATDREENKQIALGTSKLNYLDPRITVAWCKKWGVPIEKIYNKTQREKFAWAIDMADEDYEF
Procedure, shortened: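 DNA relaxation and DNA cleavage assays with topoisomerase I, run following published procedures, with compounds up to 50 µM.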

DU-145 = assay: Antiproliferative activity against human DU145 cells […] by microculture tetrazolium assay; assay type: functional, cell-based
Procedure, shortened: (§1)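 Tumor cells (ATCC) grown in RPMI 1640 with 10% fetal calf serum, 2 mM L-glutamine, penicillin/streptomycin, 10 mM HEPES pH 7.4. Continuous exposure to graded concentrations for four doubling times, then MTT added and incubated 4 h at 37 °C. Formazan dissolved in DMSO, optical density read. IC50 = concentration reducing OD by 50% versus untreated controls.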

A549 = assay: Antiproliferative activity against human A549 cells […] by microculture tetrazolium assay; assay type: functional, cell-based; procedure, shortened: as §1
HT-29 = assay: Antiproliferative activity against human HT29 cells […] by microculture tetrazolium assay; assay type: functional, cell-based; procedure, shortened: as §1
L1210 = assay: Antiproliferative activity against mouse L1210 cells […] by microculture tetrazolium assay; assay type: functional, cell-based; procedure, shortened: as §1
[2] = target: T1, DNA topoisomerase 1 (Homo sapiens); assay: Inhibition of topoisomerase 1
[3] = target: T2, Serine/threonine-protein kinase Chk1 (Homo sapiens) (UniProt O14757); assay: Inhibition of human Chk1 at 10 uM
T2 sequence (whole entry): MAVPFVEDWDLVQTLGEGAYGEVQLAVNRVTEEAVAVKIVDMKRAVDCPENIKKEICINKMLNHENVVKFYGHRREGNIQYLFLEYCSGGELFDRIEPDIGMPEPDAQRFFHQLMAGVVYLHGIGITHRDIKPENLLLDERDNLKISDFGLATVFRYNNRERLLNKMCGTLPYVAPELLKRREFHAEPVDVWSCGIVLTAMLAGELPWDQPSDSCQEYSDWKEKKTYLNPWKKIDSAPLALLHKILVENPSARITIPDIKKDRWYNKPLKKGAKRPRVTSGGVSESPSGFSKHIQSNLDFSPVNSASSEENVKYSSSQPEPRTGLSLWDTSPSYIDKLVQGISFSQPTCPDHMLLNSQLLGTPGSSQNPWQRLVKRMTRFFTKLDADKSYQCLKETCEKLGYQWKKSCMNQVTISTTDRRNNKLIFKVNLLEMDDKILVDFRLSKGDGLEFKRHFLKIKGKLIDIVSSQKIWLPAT
Procedure, shortened: (§2)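 Chk1 from a commercial source or purified as GST–Chk1 from baculovirus-infected Sf9 cells. Assay based on a published method. Percent inhibition determined at 10 µM; IC50 determined for selected compounds.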

Homo sapiens [4] = species on record: Homo sapiens; assay: Binding affinity to DNA assessed as melting temperature
[5] = target: T3, Serine/threonine-protein kinase Chk1 (Homo sapiens, UniProt O14757); assay: Inhibition of human Chk1; procedure, shortened: as §2
T3 sequence (O14757 whole entry): T2 sequence (whole entry)

[6] = target: Proto-oncogene tyrosine-protein kinase Src (Homo sapiens) (UniProt P12931); assay: Inhibition of Src tyrosine kinase at 1 uM after 20 mins
Proto-oncogene tyrosine-protein kinase Src (Homo sapiens), sequence (P12931 2-536 limits assumed): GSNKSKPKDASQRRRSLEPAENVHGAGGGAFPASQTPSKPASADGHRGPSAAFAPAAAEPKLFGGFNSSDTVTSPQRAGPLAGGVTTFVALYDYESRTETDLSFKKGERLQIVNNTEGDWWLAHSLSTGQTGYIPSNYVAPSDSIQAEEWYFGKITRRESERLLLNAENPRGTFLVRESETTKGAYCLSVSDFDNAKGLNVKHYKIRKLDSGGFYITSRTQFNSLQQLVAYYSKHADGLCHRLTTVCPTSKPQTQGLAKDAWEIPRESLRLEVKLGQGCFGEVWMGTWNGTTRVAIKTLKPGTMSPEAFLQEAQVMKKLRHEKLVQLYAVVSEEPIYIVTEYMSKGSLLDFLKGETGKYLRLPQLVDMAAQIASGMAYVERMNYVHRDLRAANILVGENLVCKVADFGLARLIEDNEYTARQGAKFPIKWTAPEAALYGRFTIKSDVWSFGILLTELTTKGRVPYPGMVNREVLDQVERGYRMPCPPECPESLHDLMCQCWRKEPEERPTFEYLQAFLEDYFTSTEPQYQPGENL

Homo sapiens [7] = species on record: Homo sapiens; assay: Inhibition of CAMK2 at 1 uM
Procedure, shortened: (§3)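 Single-concentration (1 µM) inhibition profiling carried out through a commercial kinase profiler screening service.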

[8] = target: Ribosomal protein S6 kinase beta-1 (Homo sapiens) (UniProt P23443); assay: Inhibition of P70S6K at 1 uM; procedure, shortened: as §3
Ribosomal protein S6 kinase beta-1 (Homo sapiens), sequence (P23443 whole entry, looked up): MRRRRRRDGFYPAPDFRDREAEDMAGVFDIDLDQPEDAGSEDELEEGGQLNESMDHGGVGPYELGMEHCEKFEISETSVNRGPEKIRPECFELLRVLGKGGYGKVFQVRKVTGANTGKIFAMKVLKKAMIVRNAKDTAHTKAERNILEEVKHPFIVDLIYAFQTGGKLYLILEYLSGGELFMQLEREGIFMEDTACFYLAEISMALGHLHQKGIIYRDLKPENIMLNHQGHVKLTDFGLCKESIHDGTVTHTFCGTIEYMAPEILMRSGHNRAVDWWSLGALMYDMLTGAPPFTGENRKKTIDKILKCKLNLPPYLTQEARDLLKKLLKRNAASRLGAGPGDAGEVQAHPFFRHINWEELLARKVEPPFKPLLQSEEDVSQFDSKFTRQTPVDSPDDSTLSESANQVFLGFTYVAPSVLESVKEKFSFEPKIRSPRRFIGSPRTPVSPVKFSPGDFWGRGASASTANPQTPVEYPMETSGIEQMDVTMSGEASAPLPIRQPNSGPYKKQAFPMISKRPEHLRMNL

[9] = target: T2, Serine/threonine-protein kinase Chk1 (Homo sapiens); assay: Inhibition of Chk1 at 1 uM
[10] = target: Protein kinase C beta type (Homo sapiens) (UniProt P05771); assay: Inhibition of PKCbeta at 1 uM; procedure, shortened: as §3
Protein kinase C beta type (Homo sapiens), sequence (P05771 2-671 limits assumed): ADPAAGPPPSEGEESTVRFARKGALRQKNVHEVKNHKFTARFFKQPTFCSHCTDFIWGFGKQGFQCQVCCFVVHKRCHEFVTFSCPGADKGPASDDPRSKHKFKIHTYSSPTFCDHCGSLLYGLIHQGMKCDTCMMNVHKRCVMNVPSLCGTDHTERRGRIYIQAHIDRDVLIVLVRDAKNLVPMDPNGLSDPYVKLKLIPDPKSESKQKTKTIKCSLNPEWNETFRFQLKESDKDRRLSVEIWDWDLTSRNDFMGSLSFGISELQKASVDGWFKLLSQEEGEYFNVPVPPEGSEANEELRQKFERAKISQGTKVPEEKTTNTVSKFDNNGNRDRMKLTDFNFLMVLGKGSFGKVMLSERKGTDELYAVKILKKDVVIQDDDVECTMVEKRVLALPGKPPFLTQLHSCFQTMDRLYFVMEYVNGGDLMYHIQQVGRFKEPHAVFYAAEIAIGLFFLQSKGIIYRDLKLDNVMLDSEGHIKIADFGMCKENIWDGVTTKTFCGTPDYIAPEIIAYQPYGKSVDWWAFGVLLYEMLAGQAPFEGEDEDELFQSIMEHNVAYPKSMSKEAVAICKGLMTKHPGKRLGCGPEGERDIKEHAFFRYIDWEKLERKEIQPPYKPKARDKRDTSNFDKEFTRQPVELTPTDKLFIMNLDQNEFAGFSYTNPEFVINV

Homo sapiens [11] = species on record: Homo sapiens; assay: Inhibition of PKA at 1 uM; procedure, shortened: as §3
[12] = target: T4, Protein kinase C epsilon type (Homo sapiens) (UniProt Q02156); assay: Inhibition of PKCepsilon at 1 uM; procedure, shortened: as §3
T4 sequence (whole entry): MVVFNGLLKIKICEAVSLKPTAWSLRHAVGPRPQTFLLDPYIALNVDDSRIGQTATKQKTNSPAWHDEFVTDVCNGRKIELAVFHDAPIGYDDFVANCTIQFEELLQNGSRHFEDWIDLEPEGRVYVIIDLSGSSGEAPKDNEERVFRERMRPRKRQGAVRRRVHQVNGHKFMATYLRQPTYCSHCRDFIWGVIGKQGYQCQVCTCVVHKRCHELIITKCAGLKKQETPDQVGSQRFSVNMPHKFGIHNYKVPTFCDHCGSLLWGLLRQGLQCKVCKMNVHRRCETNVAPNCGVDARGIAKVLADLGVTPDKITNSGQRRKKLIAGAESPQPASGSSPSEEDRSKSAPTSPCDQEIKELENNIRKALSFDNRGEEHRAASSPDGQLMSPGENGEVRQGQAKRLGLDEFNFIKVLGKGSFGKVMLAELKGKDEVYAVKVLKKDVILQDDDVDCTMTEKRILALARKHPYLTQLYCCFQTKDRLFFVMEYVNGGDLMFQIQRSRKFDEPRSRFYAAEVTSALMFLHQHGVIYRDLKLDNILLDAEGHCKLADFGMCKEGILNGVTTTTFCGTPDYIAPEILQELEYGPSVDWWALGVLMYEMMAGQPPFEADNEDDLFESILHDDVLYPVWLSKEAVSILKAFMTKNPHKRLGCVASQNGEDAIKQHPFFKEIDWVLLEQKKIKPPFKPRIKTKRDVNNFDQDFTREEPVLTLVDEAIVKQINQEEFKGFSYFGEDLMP

Homo sapiens [13] = species on record: Homo sapiens; assay: Inhibition of FGFR3 at 1 uM; procedure, shortened: as §3
[14] = target: Protein kinase C alpha type (Homo sapiens) (UniProt P17252); assay: Inhibition of PKCalpha at 1 uM; procedure, shortened: as §3
[15] = target: Mitogen-activated protein kinase 1 (Homo sapiens) (UniProt P28482); assay: Inhibition of MAPK1 at 1 uM; procedure, shortened: as §3
Mitogen-activated protein kinase 1 (Homo sapiens), sequence (P28482 whole entry): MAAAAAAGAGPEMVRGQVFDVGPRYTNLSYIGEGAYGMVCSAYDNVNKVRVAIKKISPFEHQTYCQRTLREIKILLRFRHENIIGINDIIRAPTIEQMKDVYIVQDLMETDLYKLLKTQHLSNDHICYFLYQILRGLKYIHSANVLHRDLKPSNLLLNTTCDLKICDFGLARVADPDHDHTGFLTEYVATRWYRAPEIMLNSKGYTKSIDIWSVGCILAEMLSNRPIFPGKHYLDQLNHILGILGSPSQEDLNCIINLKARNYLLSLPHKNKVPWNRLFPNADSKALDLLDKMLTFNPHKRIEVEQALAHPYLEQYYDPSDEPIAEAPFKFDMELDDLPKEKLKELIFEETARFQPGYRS

[16] = target: Tyrosine-protein kinase Lck (Homo sapiens) (UniProt P06239); assay: Inhibition of LCK at 1 uM; procedure, shortened: as §3
Tyrosine-protein kinase Lck (Homo sapiens), sequence (P06239 2-509 limits assumed): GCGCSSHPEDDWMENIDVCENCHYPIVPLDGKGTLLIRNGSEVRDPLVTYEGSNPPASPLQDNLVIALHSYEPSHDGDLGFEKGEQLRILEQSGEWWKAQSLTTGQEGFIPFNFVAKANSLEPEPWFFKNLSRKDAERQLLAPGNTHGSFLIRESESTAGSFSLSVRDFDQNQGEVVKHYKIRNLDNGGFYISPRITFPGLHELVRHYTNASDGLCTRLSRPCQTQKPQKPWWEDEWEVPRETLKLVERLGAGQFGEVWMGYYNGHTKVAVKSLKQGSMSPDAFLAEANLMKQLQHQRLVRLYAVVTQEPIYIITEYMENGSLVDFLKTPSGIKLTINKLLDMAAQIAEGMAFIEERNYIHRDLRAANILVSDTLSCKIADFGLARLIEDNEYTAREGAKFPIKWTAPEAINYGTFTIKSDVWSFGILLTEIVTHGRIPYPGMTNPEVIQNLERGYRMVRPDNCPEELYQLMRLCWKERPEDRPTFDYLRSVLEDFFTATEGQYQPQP

[17] = target: Cyclin-dependent kinase 2 (Homo sapiens) (UniProt P24941); assay: Inhibition of CDK2/cyclin A at 1 uM; procedure, shortened: as §3
Homo sapiens [18] = species on record: Homo sapiens; assay: Inhibition of CK1 at 1 uM; procedure, shortened: as §3
[19] = target: AMP-activated protein kinase, AMPK (Homo sapiens) (UniProt P54646+O43741+P54619+Q9UGJ0+Q9Y478+Q13131+Q9UGI9); assay: Inhibition of AMPK at 1 uM; assay type: protein-complex assay; procedure, shortened: as §3
Homo sapiens [20] = species on record: Homo sapiens; assay: Inhibition of GSK3 at 1 uM; procedure, shortened: as §3
[21] = target: MAP kinase-activated protein kinase 2 (Homo sapiens) (UniProt P49137); assay: Inhibition of MAPKAPK2 at 1 uM; procedure, shortened: as §3
MAP kinase-activated protein kinase 2 (Homo sapiens), sequence (P49137 whole entry, looked up): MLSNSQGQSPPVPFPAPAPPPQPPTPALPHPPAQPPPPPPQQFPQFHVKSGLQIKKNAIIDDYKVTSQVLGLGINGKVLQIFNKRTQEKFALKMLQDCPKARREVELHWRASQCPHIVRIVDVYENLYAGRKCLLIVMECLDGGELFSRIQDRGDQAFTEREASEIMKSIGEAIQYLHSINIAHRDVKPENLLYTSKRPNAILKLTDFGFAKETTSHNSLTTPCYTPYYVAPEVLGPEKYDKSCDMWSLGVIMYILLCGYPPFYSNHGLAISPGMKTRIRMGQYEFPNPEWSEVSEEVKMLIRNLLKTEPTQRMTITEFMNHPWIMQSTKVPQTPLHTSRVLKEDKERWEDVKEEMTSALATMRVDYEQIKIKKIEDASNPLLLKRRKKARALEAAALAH

Row | Activity [1] | IC50 (DU-145) | IC50 (A549) | IC50 (HT-29) | IC50 (L1210) | Activity [2] | inhibition [3] | Activity (Homo sapiens [4]) | IC50 [5] | SMILES | also measured
1 | inactive | 22.7 µM | 20 µM | 35.9 µM | 42.7 µM | inactive | 10.3% | inactive | – | CN1C(=O)c2c(n3cccc3c3[nH]c4ccc(OCc5ccccc5)cc4c23)C1=O | –
2 | – | 13.1 µM | 18.1 µM | – | – | – | – | – | 0.44 µM | O=C1NC(=O)c2c1c1c3ccccc3[nH]c1n1cncc21 [ISOGRANULATIMIDE] | –
3 | inactive | 1.2 µM | > 100 µM | > 100 µM | 33 µM | inactive | – | inactive | – | CN1C(=O)c2c(n3cccc3c3[nH]c4ccccc4c23)C1=O | –
4 | – | 13.5 µM | 7.4 µM | 9.7 µM | 8.8 µM | – | 11.6% | – | – | CN1C(=O)c2c(n3cncc3c3[nH]c4ncccc4c23)C1=O | –
5 | inactive | 64.8 µM | 128 µM | 53 µM | > 100 µM | inactive | 10.7% | inactive | – | CN1C(=O)c2c(n3ccnc3c3c2c2cccnc2n3[C@@H]2O[C@H](CO)[C@@H](O)[C@H](O)[C@H]2O)C1=O | –
6 | – | 56.1 µM | 78.5 µM | 52.5 µM | > 100 µM | – | 15.1% | – | – | CN1C(=O)c2c(n3cncc3c3c2c2cccnc2n3[C@@H]2O[C@H](CO)[C@@H](O)[C@H](O)[C@H]2O)C1=O | –
7 | inactive | 1.4 µM | 2 µM | 3.3 µM | 3.1 µM | inactive | 85% | inactive | 0.024 µM | O=C1NC(=O)c2c1c1c3ccccc3[nH]c1c1cccn21 | inhibition [6]: 32.5%
8 | – | – | 8.8 µM | 26.5 µM | 5.4 µM | – | 54.1% | – | – | CN1C(=O)c2c(n3cccc3c3[nH]c4ccc(O)cc4c23)C1=O | –
9 | inactive | 1.9 µM | 47.1 µM | 5.9 µM | 4.9 µM | inactive | 43.1% | inactive | – | CN1C(=O)c2c(c3c4ccccc4[nH]c3c3cc[nH]c23)C1=O | –
10 | – | – | 23.2 µM | 13.7 µM | 27 µM | – | 54.8% | – | 0.64 µM | O=C1NC(=O)c2c1c1c3cc(OCc4ccccc4)ccc3[nH]c1c1cccn21 | –
11 | – | 15.1 µM | 16.1 µM | 27.8 µM | 4.5 µM | – | 95.8% | – | 0.016 µM | O=C1NC(=O)c2c1c1c3cc(O)ccc3[nH]c1c1cccn21 | inhibition [6]: 1.2%
12 | inactive | 27.4 µM | 28.9 µM | 30.4 µM | 14.7 µM | inactive | 95.4% | inactive | 0.089 µM | O=C1NC(=O)c2c1c1c3cc(Cl)ccc3[nH]c1c1cccn21 | % activity (Homo sapiens [7]): 40%; % activity [8]: 51%; % activity [9]: 6%; % activity [10]: 79%; % activity (Homo sapiens [11]): 98%; inhibition [6]: 22.1%; % activity [12]: 86%; % activity (Homo sapiens [13]): 32%; % activity [14]: 75%; % activity [15]: 98%; % activity [16]: 92%; % activity [17]: 69%; % activity (Homo sapiens [18]): 94%; % activity [19]: 29%; % activity (Homo sapiens [20]): 39%; % activity [21]: 75%
13 | inactive | 7.4 µM | 35.6 µM | 30.6 µM | 43.5 µM | inactive | 36.1% | – | – | CN1C(=O)c2c(n3ccnc3c3[nH]c4ncccc4c23)C1=O | –
14 | inactive | – | 68.3 µM | 63.2 µM | 41.2 µM | inactive | 55.6% | inactive | – | CN1C(=O)c2c(n3cccc3c3[nH]c4ccc(Cl)cc4c23)C1=O | –
15 | – | 21.7 µM | 20.9 µM | 29 µM | 12.5 µM | – | 87.9% | – | 0.066 µM | O=C1NC(=O)c2c1c1c3cc(Br)ccc3[nH]c1c1cccn21 | % activity (Homo sapiens [7]): 55%; % activity [8]: 26%; % activity [9]: 14%; % activity [10]: 98%; % activity (Homo sapiens [11]): 103%; inhibition [6]: 22.3%; % activity [12]: 90%; % activity (Homo sapiens [13]): 50%; % activity [14]: 85%; % activity [15]: 88%; % activity [16]: 91%; % activity [17]: 88%; % activity (Homo sapiens [18]): 104%; % activity [19]: 46%; % activity (Homo sapiens [20]): 44%; % activity [21]: 99%
16 | – | > 100 µM | 67 µM | 88.3 µM | 48.7 µM | – | 7.1% | – | – | CN1C(=O)c2c(n3cccc3c3[nH]c4ccc(Br)cc4c23)C1=O | –
17 | – | 4.6 µM | 19.7 µM | 17.1 µM | 29.2 µM | – | 76.6% | – | 3.6 µM | O=C1NC(=O)c2c1c1c3cccnc3[nH]c1c1cccn21 | –
18 | – | 2.8 µM | 11.4 µM | – | – | – | 93.9% | – | 0.08 µM | O=C1NC(=O)c2c1c1[nH]cnc1c1[nH]c3ccccc3c21 [GRANULATIMIDE] | –
